In ChEMBL document CHEMBL4689842, “EUbOPEN Chemogenomics Library wave 1” (2021):

Tested on: Fibroblast
Experiment: Multiplex assay against human fibroblast
Format: toxicity, cell-based
Procedure, shortened: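 Per cents of healthy-nucleus cells form the tubulin, mitochondrial-mass and membrane-permeability phenotype values. Live cells were stained at seeding with Hoechst33342, BioTracker Green Microtubule Cytoskeleton Dye, MitoTracker Red and Annexin V Alexa Fluor 680. After compound addition they were imaged on a CQ1 microscope at 37°C and 5% CO2, and CellPathfinder machine-learning gating split them into Hoechst high-intensity objects or normal cells, normal cells into healthy, pyknosed or fragmented nuclei, and pyknosed cells into mitotic or apoptotic.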

[1] = 12 h, 1 µM, compound concentration 1 uM, replicate 1
[2] = 12 h, 1 µM, compound concentration 1 uM, replicate 2
[3] = 12 h, 10 µM, compound concentration 10 uM, replicate 1
[4] = 12 h, 10 µM, compound concentration 10 uM, replicate 2
[5] = 24 h, 1 µM, compound concentration 1 uM, replicate 1
[6] = 24 h, 1 µM, compound concentration 1 uM, replicate 2
[7] = 24 h, 10 µM, compound concentration 10 uM, replicate 1
[8] = 24 h, 10 µM, compound concentration 10 uM, replicate 2

c1ccc2oc(-c3csc(C4CCN(Cc5nc6ncccc6[nH]5)CC4)n3)cc2c1
Population Apoptotic (%) [1]: 73%
Population Fragmented Nuclei (%) [1]: 30%
Population Healthy Nuclei (%) [1]: 55%
Population Hoechst High Intensity Objects (%) [1]: 15%
Population Membrane Permeable-Phenotype (%) [1]: 9%
Population Mitochondria Different-Phenotype (%) [1]: 10%
Population Mitotic Cells (%) [1]: 26%
Population Normal (%) [1]: 85%
Population Pyknosed Nuclei (%) [1]: 13%
Population Tubulin-Different-Phenotype (%) [1]: 12%
Total Cell Count [1]: 160
Population Apoptotic (%) [2]: 25%
Population Fragmented Nuclei (%) [2]: 59%
Population Healthy Nuclei (%) [2]: 28%
Population Hoechst High Intensity Objects (%) [2]: 34%
Population Membrane Permeable-Phenotype (%) [2]: 15%
Population Mitochondria Different-Phenotype (%) [2]: 5%
Population Mitotic Cells (%) [2]: 75%
Population Normal (%) [2]: 65%
Population Pyknosed Nuclei (%) [2]: 11%
Population Tubulin-Different-Phenotype (%) [2]: 26%
Total Cell Count [2]: 103
Population Apoptotic (%) [3]: 63%
Population Fragmented Nuclei (%) [3]: 25%
Population Healthy Nuclei (%) [3]: 55%
Population Hoechst High Intensity Objects (%) [3]: 11%
Population Membrane Permeable-Phenotype (%) [3]: 3%
Population Mitochondria Different-Phenotype (%) [3]: 1%
Population Mitotic Cells (%) [3]: 36%
Population Normal (%) [3]: 88%
Population Pyknosed Nuclei (%) [3]: 19%
Population Tubulin-Different-Phenotype (%) [3]: 4%
Total Cell Count [3]: 190
Population Apoptotic (%) [4]: 66%
Population Fragmented Nuclei (%) [4]: 65%
Population Healthy Nuclei (%) [4]: 28%
Population Hoechst High Intensity Objects (%) [4]: 35%
Population Membrane Permeable-Phenotype (%) [4]: 21%
Population Mitochondria Different-Phenotype (%) [4]: 0%
Population Mitotic Cells (%) [4]: 33%
Population Normal (%) [4]: 64%
Population Pyknosed Nuclei (%) [4]: 6%
Population Tubulin-Different-Phenotype (%) [4]: 0%
Total Cell Count [4]: 76
Population Apoptotic (%) [5]: 50%
Population Fragmented Nuclei (%) [5]: 38%
Population Healthy Nuclei (%) [5]: 51%
Population Hoechst High Intensity Objects (%) [5]: 12%
Population Membrane Permeable-Phenotype (%) [5]: 10%
Population Mitochondria Different-Phenotype (%) [5]: 4%
Population Mitotic Cells (%) [5]: 50%
Population Normal (%) [5]: 87%
Population Pyknosed Nuclei (%) [5]: 9%
Population Tubulin-Different-Phenotype (%) [5]: 17%
Total Cell Count [5]: 165
Population Apoptotic (%) [6]: 25%
Population Fragmented Nuclei (%) [6]: 64%
Population Healthy Nuclei (%) [6]: 28%
Population Hoechst High Intensity Objects (%) [6]: 39%
Population Membrane Permeable-Phenotype (%) [6]: 25%
Population Mitochondria Different-Phenotype (%) [6]: 0%
Population Mitotic Cells (%) [6]: 75%
Population Normal (%) [6]: 60%
Population Pyknosed Nuclei (%) [6]: 7%
Population Tubulin-Different-Phenotype (%) [6]: 25%
Total Cell Count [6]: 92
Population Apoptotic (%) [7]: 90%
Population Fragmented Nuclei (%) [7]: 26%
Population Healthy Nuclei (%) [7]: 59%
Population Hoechst High Intensity Objects (%) [7]: 11%
Population Membrane Permeable-Phenotype (%) [7]: 2%
Population Mitochondria Different-Phenotype (%) [7]: 0%
Population Mitotic Cells (%) [7]: 9%
Population Normal (%) [7]: 88%
Population Pyknosed Nuclei (%) [7]: 13%
Population Tubulin-Different-Phenotype (%) [7]: 2%
Total Cell Count [7]: 183
Population Apoptotic (%) [8]: 100%
Population Fragmented Nuclei (%) [8]: 59%
Population Healthy Nuclei (%) [8]: 34%
Population Hoechst High Intensity Objects (%) [8]: 34%
Population Membrane Permeable-Phenotype (%) [8]: 13%
Population Mitochondria Different-Phenotype (%) [8]: 6%
Population Mitotic Cells (%) [8]: 0%
Population Normal (%) [8]: 65%
Population Pyknosed Nuclei (%) [8]: 6%
Population Tubulin-Different-Phenotype (%) [8]: 0%
Total Cell Count [8]: 67
